Screening data as filed in PubChem BioAssay.
Rpn11 inh = blocks the human proteasome subunit Rpn11. human 26S proteasome, Ub4-pepOG fluorescence polarization; 20S core pre-blocked with epoxomicin. inhibition, % at 20 µM. 0.59% of 360,000 active;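 active means inhibition at 20 µM, scaled to each plate's controls, above about 33%, limit read from the data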
Target sequence (O00487 whole entry, looked up): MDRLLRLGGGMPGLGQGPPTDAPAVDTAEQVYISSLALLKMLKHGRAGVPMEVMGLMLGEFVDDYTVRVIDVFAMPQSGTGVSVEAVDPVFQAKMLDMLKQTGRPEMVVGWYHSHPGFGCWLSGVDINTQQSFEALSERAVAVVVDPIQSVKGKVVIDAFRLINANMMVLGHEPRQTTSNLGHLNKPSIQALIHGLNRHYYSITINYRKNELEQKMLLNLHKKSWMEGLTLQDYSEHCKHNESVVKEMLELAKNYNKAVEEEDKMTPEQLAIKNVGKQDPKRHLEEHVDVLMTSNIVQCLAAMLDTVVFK
Myeloid diff 2 = myeloid differentiation induction. ER-HoxA9 myeloid progenitors, lysozyme-GFP differentiation, flow cytometry. calls only at 10 µM. 1% of 360,000 active. AID 624256;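 active means normalized GFP-positive differentiation at or above the plate's own cutoff, the solvent-only control mean plus 3 SD; inconclusive means no clear call, values can overlap the other calls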;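 further: cells exposed to compound for four days before flow analysis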
HNF4A DNA FP = change in binding of human HNF4 alpha to DNA; HNF4a-FITC DNA binding, fluorescence polarization, 1 h; activity change, % at 10 µM; 0.3% of 360,000 active; in the data active means activity change above about 30%, passing the limit was not always enough
CSN inh = blocks human CSN-mediated cullin deneddylation | Q92905 | Purified CSN, SCF-Nedd8-OG deneddylation, fluorescence polarization | inhibition, % at 12.5 µM | 0.38% of 360,000 active;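 active means pattern-corrected inhibition above about 35%, with an unprinted fluorescence ratio check between 0.5 and 1.5, limit read from the data, passing the limit was not always enough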
Target sequence (Q92905 whole entry, looked up, one chain of several): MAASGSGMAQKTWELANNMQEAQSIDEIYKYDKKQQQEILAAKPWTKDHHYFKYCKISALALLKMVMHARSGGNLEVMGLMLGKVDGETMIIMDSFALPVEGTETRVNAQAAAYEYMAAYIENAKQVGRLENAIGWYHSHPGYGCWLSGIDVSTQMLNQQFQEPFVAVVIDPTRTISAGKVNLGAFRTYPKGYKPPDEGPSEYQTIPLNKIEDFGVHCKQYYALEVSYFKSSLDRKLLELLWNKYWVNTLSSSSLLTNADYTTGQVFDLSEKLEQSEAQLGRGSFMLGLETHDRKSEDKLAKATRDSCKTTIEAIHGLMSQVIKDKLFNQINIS
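Test system: purified human Csn5 enzyme expressed in HEK293T cells. Amount: 0.24 nM enzyme. Reagent: SCFSkp2-Nedd8OG substrate at 10 nM final. Schedule: 90 min incubation of compound, enzyme and substrate at room temperature. Detection: fluorescence polarization. Read-out: % inhibition of substrate cleavage by Csn5.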
TPT1 inh = inhibitors of Candida albicans tRNA 2'-phosphotransferase TPT1; recombinant caTPT1, FP RNA substrate dephosphorylation; inhibition, % at 5 µM; 0.81% of 300,000 active; AID 1962;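 active means inhibition above the mean of all tested compounds plus 3 SD, set per screening campaign, cut at about 24% in these data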
Of the large screens only hits and unclear results are named; the others gave an inactive call. This is a sample that favours compounds with a hit; in the whole collection about 2.3% have one here.

C[N+]1=C(/C=C/Nc2ccccc2)C(C)(C)c2ccccc21	Myeloid diff 2 active
Cc1ccc(S(=O)(=O)N2Cc3ccccc3-n3nncc3C2)cc1	none (no result: TPT1 inh)
CCN(CC)C(=O)Cn1cc(/C=C2\C(=O)NC(=O)N(c3ccccc3F)C2=O)c2ccccc21	Myeloid diff 2 active
CC(C)c1ccc(N2C(=O)NC(=O)/C(=C/c3cnc(-c4ccccc4)nc3)C2=O)cc1	none
COC(=O)N1Cc2ccccc2-n2nncc2C1	none (no result: TPT1 inh)
Cc1nc(N2CCN(Cc3ccc4c(c3)OCO4)CC2)[nH]c(=O)c1C	none (no result: TPT1 inh)
CCOC(=O)[C@]12Cc3cc(Cl)ccc3[C@H]1N(C)C(=O)c1cc(OC)ccc12	Myeloid diff 2 active (no result: Rpn11 inh, TPT1 inh)
N#CC(C#N)=Cc1ccc(C=C(C#N)C#N)cc1	Rpn11 inh 72 (no result: TPT1 inh)
COc1cc(/C=C/c2nc3ccccc3c(=O)n2-c2ccc(O)cc2)ccc1O	Myeloid diff 2 active (not shown: Rpn11 inh)
COCCNC(=O)c1c(NC(=O)c2ccc(Br)o2)n(Cc2ccccc2)c2nc3ccccc3nc12	Myeloid diff 2 active (not shown: Rpn11 inh)
O=C1NC(=S)N(c2ccc(F)cc2)C(=O)/C1=C/c1ccco1	TPT1 inh 78 (no result: Rpn11 inh, Myeloid diff 2, HNF4A DNA FP, CSN inh)
Cc1ccccc1OP(=O)(Oc1ccccc1C)N1CCOCC1	none (no result: TPT1 inh)
CCN1CC=C(c2c[nH]c3ccccc23)CC1	Myeloid diff 2 active
CSCCC(c1nnnn1Cc1ccccc1)N1CCC2(CC1)C(=O)NCN2c1ccccc1 (configuration not stated)	none (no result: TPT1 inh)
COc1ccc2[nH]cc(CCN)c2c1	none
O=C(NC1CCCCC1)N1Cc2cc(-c3cccc(F)c3)ccc2-n2nncc2C1	CSN inh 145 (no result: TPT1 inh)
CC1CCC2[C@@H](C)C(=O)OC3O[C@]4(C)CCC1C32OO4 (some centres not stated)	Myeloid diff 2 active
Cc1c(C=C2C(=O)N(C)C(=S)N(C)C2=O)c2ccccc2n1CC(=O)NCC1CCCO1 (configuration not stated)	Rpn11 inh 43 (no result: TPT1 inh)
CSc1ccc(NC(=O)C2(C)CCN2C(=O)C2(c3ccccc3)CC2)cc1 (configuration not stated)	none (no result: TPT1 inh)
COc1ccc(CC2(CCc3ccncc3)C(=O)NC(=O)NC2=O)cc1	none
Cc1ccc(CN2Cc3ccc(Br)cc3-n3nncc3C2)cc1	none (no result: TPT1 inh)
O=C(Nc1cc(Cl)cc(Cl)c1)N1Cc2ccccc2-n2nncc2C1	none (no result: TPT1 inh)
CN(C)/C=C/C(=O)C(Cl)(Cl)Cl	HNF4A DNA FP 38
CCN1/C(=C/C=C/C2=[N+](CC)c3ccccc3C2(C)C)C(C)(C)c2ccccc21	Myeloid diff 2 inconclusive (not shown: Rpn11 inh, TPT1 inh)
CC1CCC2C(C)C(=O)OC3OC4(C)CCC1C32OO4 (configuration not stated)	Myeloid diff 2 active
Cc1cc(N(CCCl)CCCl)ccc1C=NNC(=O)Cc1cc(=O)oc2cc(O)ccc12	Myeloid diff 2 active (no result: TPT1 inh)
Fc1cccc(-c2ccc3c(c2)CN(c2cccc(Cl)c2)Cc2cnnn2-3)c1	none (no result: TPT1 inh)
CCCCn1c(O)c(/C(CC)=N/N2CCCCC2c2cccnc2)c(=O)[nH]c1=S (configuration not stated)	none
O=c1[nH]c2ccccc2n1C1CCN(C(CCc2ccccc2)c2nnnn2C2CCCCC2)CC1 (configuration not stated)	none (no result: TPT1 inh)
CC(=O)OC1CC(OC2C(O)CC(OC3C(O)CC(OC4CCC5(C)C(CCC6C5CC(O)C5(C)C(C7=CC(=O)OC7)CCC65O)C4)OC3C)OC2C)OC(C)C1OC1OC(CO)C(O)C(O)C1O (configuration not stated)	Myeloid diff 2 active (no result: TPT1 inh)
Cc1ccc(C(O)(C(=O)OC(C)C)C(O)c2ccc(F)cc2)cc1 (configuration not stated)	none (no result: Rpn11 inh, TPT1 inh)
CC(CC(C)(C)N1CC1)=NNC(=O)Nc1cccc2ccccc12	none (no result: TPT1 inh)
COc1ccc(/C=C2/C(=O)NC(=O)N(Cc3ccco3)C2=O)cc1	TPT1 inh 33 (no result: Rpn11 inh, Myeloid diff 2, HNF4A DNA FP, CSN inh)
CCOC(=O)[C@]12Cc3cc(OC)ccc3[C@H]1N(C)C(=O)c1cc(OC)ccc12	none (no result: Rpn11 inh, TPT1 inh)
CCOC(=O)[C@]12Cc3c(cc(OC)c(OC)c3OC)[C@H]1N(C1CCCCC1)C(=O)c1ccccc12	none (no result: Rpn11 inh, Myeloid diff 2, TPT1 inh)
Cc1nn(Cc2ccccc2)c(C)c1C(=O)OCC(=O)Nc1ccccc1SCC#N	Myeloid diff 2 active
CC(C)(C)N1C(=O)NC(=O)/C(=C\c2ccc3c(c2)CCN3CCCCl)C1=O	CSN inh 39 (not shown: Rpn11 inh)
Nc1c(C(=O)NC2CCCC2)c2nc3ccccc3nc2n1CC1CCCO1 (configuration not stated)	CSN inh 46
Cc1cccc(C)c1-n1nnnc1C(c1cccc2ccccc12)N1CCC2(CC1)C(=O)NCN2c1ccccc1 (configuration not stated)	none (no result: TPT1 inh)
NC(Cc1ccc(Cl)cc1)c1csc(Nc2ncccn2)n1 (configuration not stated)	Myeloid diff 2 active (no result: TPT1 inh)
CCn1c(O)c(C=Nc2ccc(S(N)(=O)=O)cc2)c(=O)[nH]c1=S	none
O=C1NC(=O)N(c2ccc3c(c2)OCO3)C(=O)/C1=C/c1cccs1	none
CCOC(=O)[C@]12Cc3cc(Cl)ccc3[C@H]1N(C1CCCCC1)C(=O)c1cc(OC)ccc12	none (no result: Rpn11 inh, TPT1 inh)
O=C(/C=C/c1ccccc1)N1Cc2ccccc2-n2nncc2C1	none (no result: TPT1 inh)
Cc1ccc2c(c1)N(CCC(=O)N1CCC3(CC1)OCCO3)C(=O)CO2	Myeloid diff 2 active
CN1CCN(c2nc(N)c(Br)c(Cl)n2)CC1	Myeloid diff 2 active
COC(=O)c1ccccc1N=Cc1c(O)[nH]c(=O)[nH]c1=O	none
CC(=O)N(C)C1=Nc2ccc(Cl)cc2C(c2ccccc2)=[N+]([O-])C1	none (no result: TPT1 inh)
Clc1ccc(C(c2ccc(Cl)cc2)n2cc[n+](CC(OCc3ccc(Cl)cc3Cl)c3ccc(Cl)cc3Cl)c2)cc1 (configuration not stated)	Rpn11 inh 105
CC(=O)Nc1ccc(S(=O)(=O)N2Cc3ccccc3-n3nncc3C2)cc1	Myeloid diff 2 active (no result: TPT1 inh)
O=C1NC(=S)N(c2ccc(F)cc2)C(=O)/C1=C\c1ccoc1	Rpn11 inh active (no result: TPT1 inh)
COc1ccc(CCn2c(O)c(C=Nc3ccc(F)cc3)c(=O)[nH]c2=O)cc1OC	none
Cc1cccc(C)c1-n1nnnc1C(c1cccs1)N1CCC(n2c(=O)[nH]c3ccccc32)CC1 (configuration not stated)	CSN inh 68 (no result: TPT1 inh)
CCN1C(=O)/C(=C/c2ccc3c(c2)CCN3CCCCl)C(=O)NC1=S	none
Cc1cccc(C)c1-n1nnnc1C(c1cccc2ccccc12)N1CCC(n2c(=O)[nH]c3ccccc32)CC1 (configuration not stated)	none (no result: TPT1 inh)
COc1ccc(-n2nnnc2C(c2cccs2)N2CCC3(CC2)C(=O)NCN3c2ccccc2)cc1 (configuration not stated)	none (no result: TPT1 inh)
CCCCc1ccc(C(=O)O)nc1	Myeloid diff 2 active
O=C(O)CCC(=O)NCCC1=c2ccccc2=N/C1=C\c1c(O)n(Cc2ccc(F)cc2)c(=S)[nH]c1=O	Myeloid diff 2 active
